Experimental findings from ChEMBL document CHEMBL1667738, “Sesquiterpene benzoxazoles and sesquiterpene quinones from the marine sponge Dactylospongia elegans” (2011) are described below.

In one test the test system is SF-268. The test can be described thus: Cytotoxicity against human SF268 cells after 48 hrs by SRB assay. Type of test: functional. To be noted: SF-268, 48 h. In a few lines: (§1)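 Cells grown in RPMI 1640 with L-glutamine and 5% fetal bovine serum, in a humidified incubator at 37 °C and 5% CO2. Seeded at 5000 cells/well. Pure compounds dissolved in DMSO, serially diluted in medium, and tested at 10 concentrations between 66.7 and 0.01 µg/mL. Total protein measured by SRB at 490 nm at 0 and 48 h. GI50 taken against vehicle-only and time-zero readings.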
Background: In SRB staining, fixed cells bind dye roughly in proportion to their protein.

Another test relates to HT-29. The test can be described thus: Cytotoxicity against human HT-29 cells after 48 hrs by SRB assay. Type of test: functional. Particulars: HT-29, 48 h. A digest of the protocol:
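CHO-K1 (Chinese hamster ovary subclone) and HT-29 cells grown in MEM with Earle's salts, L-glutamine, nonessential amino acids and sodium pyruvate. Seeded at 5000 cells/well. Compounds dissolved in DMSO, serially diluted in medium, and tested at 10 concentrations spanning 66.7–0.01 µg/mL. SRB protein read at 490 nm at 0 and 48 h. GI50 derived against vehicle-only and time-zero values.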

For the next test, the system named is MCF7. The test can be described thus: Cytotoxicity against human MCF7 cells after 48 hrs by SRB assay. Particulars: MCF7, 48 h. Type of test: functional. A digest of the protocol:
as §1

In the next test the test system is NCI-H460. The test can be described thus: Cytotoxicity against human H460 cells after 48 hrs by SRB assay. The test is classed as functional. Particulars: NCI-H460, 48 h. A digest of the protocol:
as §1

The test system of the next test is CHO-K1. The test can be described thus: Cytotoxicity against Chinese hamster CHO-K1 cells after 48 hrs by SRB assay. Particulars: Cricetulus griseus, CHO-K1, 48 h.

As to `C=C1CCC[C@@]23OC4=C(C[C@]2(C)[C@@H](C)CC[C@@]13C)C(=O)C(OC)=CC4=O` [DACTYLOQUINONE B], the GI50 (as a rule, the concentration at which growth is held to half of that of the control) in the test on SF-268 amounted to 32 µM; in the test with HT-29 it was 46 µM; in the test with MCF7, 41 µM; in the test with NCI-H460, 30 µM; in the test on CHO-K1 it was 43 µM.
For `C=C1CCC[C@H]2[C@](C)(CC3=C(O)C(=O)C=C(OC)C3=O)[C@@H](C)CC[C@]12C` [ILIMAQUINONE], in that order: 2.7 µM, 5.4 µM, 3.9 µM, 1.8 µM and 2 µM.
For `C=C1CCC[C@H]2[C@](C)(Cc3c(OC(C)=O)c(OC(C)=O)cc4ncoc34)[C@@H](C)CC[C@]12C` [NAKIJINOL B DIACETATE], in that order: 9 µM, 15 µM, 19 µM, 6.8 µM and 5.2 µM.
For `C=C1CCC[C@H]2[C@](C)(Cc3c(O)c(O)cc4ncoc34)[C@@H](C)CC[C@]12C` [NAKIJINOL B], in that order: 24 µM, 21 µM, 35 µM, 24 µM and 11 µM.
As to `C=C1CCC[C@H]2[C@](C)(CC3=C(O)C(=O)C=C(NCC(=O)O)C3=O)[C@@H](C)CC[C@]12C` [SMENOSPONGINE B], the GI50 in the test on SF-268 came to 9.7 µM; with HT-29, 6 µM; in the test on MCF7, 10 µM; in the test on NCI-H460, 6 µM; in the test with CHO-K1, 3 µM.
With `C=C1CCC[C@H]2[C@](C)(CC3=C(O)C(=O)C=C(NCCC(=O)O)C3=O)[C@@H](C)CC[C@]12C` [SMENOSPONGINE C], the GI50 in the test with SF-268 is 20 µM; in the test with HT-29, 28 µM; in the test with MCF7 it was 31 µM; with NCI-H460, 14 µM; with CHO-K1 it was 18 µM.
